By Ki is commonly meant the dissociation constant of the complex between target and ligand, obtained from inhibition or displacement. Low values mean higher affinity, high ones lower affinity. Broadly, the EC50 is the concentration giving half of the maximal effect.

Here are results for nine molecules from ChEMBL document CHEMBL1144940 (J Med Chem, 2003).

The target of experiment [1] is T1, Melanocortin receptor 3 (Homo sapiens, UniProt P41968). Description: Agonist activity against human Melanocortin 3 receptor at 10 uM.
Experiment [2] concerns the target T2, Melanocortin receptor 5 (Homo sapiens, UniProt P33032). Description: Binding affinity against human Melanocortin 5 receptor by gamma-MCH displacement. The procedure, abridged:
(§1)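 Competition binding on intact HEK293 cells stably expressing the human receptor, seeded 50000 cells/well 48 h earlier. Lysates were gamma-counted. Ki came from competition curves; mean of duplicate experiments in triplicate.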

Experiment [3] has as its target T1, Melanocortin receptor 3. Description: Binding affinity against human Melanocortin 3 receptor by gamma-MCH displacement. The procedure, abridged: as §1
Experiment [4] concerns the target T2, Melanocortin receptor 5. Description: Agonist activity against human Melanocortin 5 receptor at 10 uM.
For experiment [5], the target named is T3, Melanocortin receptor 4 (Homo sapiens, UniProt P32245). Description: Agonist activity against human Melanocortin 4 receptor at 10 uM.
Experiment [6] deals with T3, Melanocortin receptor 4. Description: Intracellular cAMP accumulation in Melanocortin 4 receptor functional assay.
The target in experiment [7] is T1, Melanocortin receptor 3. Description: Intracellular cAMP accumulation in human Melanocortin 3 receptor functional assay. A general note: Cyclic AMP is a second messenger, typically raised through Gs and lowered through Gi signalling.
In experiment [8] the target is T3, Melanocortin receptor 4. Description: Binding affinity against Melanocortin 4 receptor by gamma-MCH displacement. The procedure, abridged: as §1
The target of experiment [9] is T2, Melanocortin receptor 5. Description: Intracellular cAMP accumulation in human Melanocortin 5 receptor functional assay.

Square brackets hold non-standard residues; d marks the D form. Peptide text beside a SMILES is read from it. d2Nal = N[C@H](Cc1ccc2ccccc2c1)C(=O)O; Nle = CCCC[C@H](N)C(=O)O A value given as a limit tells only on which side of the number the result lay.

T2 sequence (P33032 whole entry): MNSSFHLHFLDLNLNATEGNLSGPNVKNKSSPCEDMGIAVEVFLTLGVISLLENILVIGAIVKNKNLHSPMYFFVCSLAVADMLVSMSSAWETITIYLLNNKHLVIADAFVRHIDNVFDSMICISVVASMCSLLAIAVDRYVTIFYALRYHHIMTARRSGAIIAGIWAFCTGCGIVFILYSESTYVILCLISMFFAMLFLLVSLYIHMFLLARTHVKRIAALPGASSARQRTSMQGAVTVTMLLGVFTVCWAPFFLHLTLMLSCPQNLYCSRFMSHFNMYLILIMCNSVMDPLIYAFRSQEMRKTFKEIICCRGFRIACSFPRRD
T3 sequence (P32245 whole entry): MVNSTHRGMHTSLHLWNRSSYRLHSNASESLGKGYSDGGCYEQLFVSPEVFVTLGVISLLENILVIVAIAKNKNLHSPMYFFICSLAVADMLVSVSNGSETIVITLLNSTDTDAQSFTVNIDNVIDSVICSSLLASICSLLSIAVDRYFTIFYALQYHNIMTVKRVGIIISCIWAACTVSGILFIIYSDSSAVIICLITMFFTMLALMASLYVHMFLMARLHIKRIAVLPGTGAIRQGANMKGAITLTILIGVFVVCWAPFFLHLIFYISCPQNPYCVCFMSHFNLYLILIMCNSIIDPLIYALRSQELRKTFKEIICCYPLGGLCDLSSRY
T1 sequence (P41968 whole entry): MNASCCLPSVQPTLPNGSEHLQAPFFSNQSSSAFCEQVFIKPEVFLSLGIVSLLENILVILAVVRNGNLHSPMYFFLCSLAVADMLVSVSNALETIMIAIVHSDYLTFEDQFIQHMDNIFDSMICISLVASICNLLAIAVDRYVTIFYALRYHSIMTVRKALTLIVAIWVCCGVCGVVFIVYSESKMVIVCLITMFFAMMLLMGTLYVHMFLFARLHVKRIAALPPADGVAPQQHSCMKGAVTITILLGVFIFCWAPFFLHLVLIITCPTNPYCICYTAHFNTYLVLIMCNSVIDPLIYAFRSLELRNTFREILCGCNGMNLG

`CCCC[C@H](NC(=O)[C@@H](NC(=O)[C@@H](N)Cc1ccc(O)cc1)C(C)C)C(=O)NCC(=O)N[C@@](C)(Cc1ccccc1)C(=O)N[C@@H](Cc1ccccc1)C(=O)N[C@@H](CCCN=C(N)N)C(=O)N[C@H](Cc1ccc2ccccc2c1)C(=O)N[C@@H](CC(=O)O)C(=O)N[C@@H](CCCN=C(N)N)C(=O)N[C@@H](Cc1ccccc1)C(=O)NCC(N)=O`: the results for the Activity in [1], in [4] and in experiment [5] were 40%, 40% and 80%, respectively. The results for the Ki in experiment [2], in [3] and in experiment [8] were 3300 nM, 1400 nM and 1300 nM, respectively. The results for the EC50 in experiment [6], in [7] and in experiment [9] were 53 nM, 150 nM and 210 nM, respectively.
As for `CCCC[C@H](NC(=O)[C@@H](NC(=O)[C@@H](N)Cc1ccc(O)cc1)C(C)C)C(=O)NCC(=O)N[C@@H](Cc1c[nH]cn1)C(=O)N[C@H](Cc1ccc2ccccc2c1)C(=O)N[C@@H](CCCN=C(N)N)C(=O)N[C@H](Cc1ccc2ccccc2c1)C(=O)N[C@@H](CC(=O)O)C(=O)N[C@@H](CCCN=C(N)N)C(=O)N[C@@H](Cc1ccccc1)C(=O)NCC(N)=O`, the Activity stood at 40% in [1] and 100% in experiment [5]. In addition, the Ki in [2] was > 4800 nM; in experiment [3], 12 nM; in experiment [8], 4.6 nM. For the same molecule, the EC50 in experiment [6] is 44 nM; in experiment [7], 12 nM; in experiment [9] it was > 10000 nM.
Regarding `CCCC[C@H](NC(=O)[C@@H](NC(=O)[C@@H](N)Cc1ccc(O)cc1)C(C)C)C(=O)NCC(=O)N[C@@H](Cc1c[nH]cn1)C(=O)N[C@@H](Cc1ccccc1)C(=O)N[C@@H](CCCN=C(N)N)C(=O)N[C@H](Cc1ccc2ccccc2c1)C(=O)N[C@@H](CC(=O)O)C(=O)N[C@@H](CCCN=C(N)N)C(=O)N[C@@H](Cc1ccccc1)C(=O)NCC(N)=O`, the Activity stood at 31% in experiment [1] and 80% in experiment [4]. Also, the Ki in [2] is 17 nM; in experiment [3], 15 nM; in [8], 1.5 nM. Moreover, the EC50 in [6] was > 10000 nM; in [7] it was 2400 nM; in [9], 28 nM.
With `CCCC[C@H](NC(=O)[C@@H](NC(=O)[C@@H](N)Cc1ccc(O)cc1)C(C)C)C(=O)N[C@H]1CC(=O)NCCCC[C@H](C(=O)N[C@@H](CCCN=C(N)N)C(=O)N[C@@H](Cc2ccccc2)C(=O)NCC(N)=O)NC(=O)[C@@H](Cc2c[nH]c3ccccc23)NC(=O)[C@H](CCCN=C(N)N)NC(=O)[C@@H](Cc2ccccc2)NC(=O)[C@H](Cc2c[nH]cn2)NC1=O`, the Activity in [1], in experiment [4] and in [5] was 100% in each case.
As for `CC(C)[C@H](NC(=O)[C@@H](N)Cc1ccc(O)cc1)C(=O)NC1CSSCC(C(=O)N[C@@H](CCCN=C(N)N)C(=O)N[C@@H](Cc2ccccc2)C(=O)NCC(N)=O)NC(=O)[C@H](Cc2c[nH]c3ccccc23)NC(=O)[C@H](CCCN=C(N)N)NC(=O)[C@@H](Cc2ccccc2)NC(=O)[C@H](Cc2c[nH]cn2)NC(=O)CNC1=O` (stereo in doubt), the values for the Ki in [2], in experiment [3] and in experiment [8] were > 3900 nM, > 10000 nM and 460 nM, respectively. The Activity in experiment [5] is 46%. Further, the results for the EC50 in experiment [6], in [7] and in [9] were 250 nM, > 10000 nM and > 10000 nM, respectively.
In [1], `CC(C)[C@H](NC(=O)[C@@H](N)Cc1ccc(O)cc1)C(=O)N[C@H]1C(=O)NCC(=O)N[C@@H](Cc2c[nH]cn2)C(=O)N[C@H](Cc2ccccc2)C(=O)N[C@@H](CCCN=C(N)N)C(=O)N[C@@H](Cc2c[nH]c3ccccc23)C(=O)N[C@H](C(=O)N[C@@H](CCCN=C(N)N)C(=O)N[C@@H](Cc2ccccc2)C(=O)NCC(N)=O)CSSC1(C)C` had an Activity of 77%.
For the molecule `CC(C)[C@H](NC(=O)[C@@H](N)Cc1ccc(O)cc1)C(=O)N[C@@H]1CSSC[C@@H](C(=O)N[C@@H](CCCN=C(N)N)C(=O)N[C@@H](Cc2ccccc2)C(=O)NCC(N)=O)NC(=O)[C@H](Cc2c[nH]c3ccccc23)NC(=O)[C@H](CCCN=C(N)N)NC(=O)[C@@H](Cc2ccccc2)NC(=O)[C@H](Cc2c[nH]cn2)NC(=O)CNC1=O`, the Activity in experiment [1] was 93%; in [4] it was 16%; in experiment [5] it was 92%.
On to `CCCC[C@H](NC(=O)[C@@H](NC(=O)[C@@H](N)Cc1ccc(O)cc1)C(C)C)C(=O)NCC(=O)N[C@@H](CCN)C(=O)N[C@@H](Cc1ccccc1)C(=O)N[C@@H](CCCN=C(N)N)C(=O)N[C@H](Cc1ccc2ccccc2c1)C(=O)N[C@@H](CC(=O)O)C(=O)N[C@@H](CCCN=C(N)N)C(=O)N[C@@H](Cc1ccccc1)C(=O)NCC(N)=O`, for which the Activity in [4] was 100%.
Take `CCCC[C@H](NC(=O)[C@@H](NC(=O)[C@@H](N)Cc1ccc(O)cc1)C(C)C)C(=O)NCC(=O)N1CCC[C@H]1C(=O)N[C@H](Cc1ccc2ccccc2c1)C(=O)N[C@@H](CCCN=C(N)N)C(=O)N[C@@H](Cc1c[nH]c2ccccc12)C(=O)N[C@@H](CC(=O)O)C(=O)N[C@@H](CCCN=C(N)N)C(=O)N[C@@H](Cc1ccccc1)C(=O)NCC(N)=O` (H-YV[Nle]GP[d2Nal]RWDRFG-NH2): the Activity amounted to 70% in experiment [1] and 100% in experiment [5]. The Ki in [2] came out at 14 nM; in experiment [3], 0.2 nM; in experiment [8], 0.22 nM.
